This is a sample that favours compounds with a hit; in the whole collection about 3.2% have one here.
HTRA1 inhibitor: HTRA1 (human) protease inhibition | recombinant HTRA1, FP-rhodamine activity-based probe, fluorescence polarization | inhibition, % at 5.96 µM | actives 0.5% (n = 340,000) | AID 504803; in the data active = inhibition above about 36%;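 also: 0% = enzyme with DMSO and 100% = wells lacking enzyme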
ABHD4 inh: ABHD4 (mouse) inhibition, primary FP screen; purified mABHD4, FP-Rh probe fluorescence polarization; inhibition, % at 8.92 µM; Q8VD66; actives 0.54% (n = 370,000); AID 720543;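 active = inhibition exceeding the mean over every tested compound plus 3 SD, cut at about 30% in these data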;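 also: 0% = plate median of compound wells and 100% = S159A mutant with DMSO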
Target sequence (Q8VD66 whole entry, looked up): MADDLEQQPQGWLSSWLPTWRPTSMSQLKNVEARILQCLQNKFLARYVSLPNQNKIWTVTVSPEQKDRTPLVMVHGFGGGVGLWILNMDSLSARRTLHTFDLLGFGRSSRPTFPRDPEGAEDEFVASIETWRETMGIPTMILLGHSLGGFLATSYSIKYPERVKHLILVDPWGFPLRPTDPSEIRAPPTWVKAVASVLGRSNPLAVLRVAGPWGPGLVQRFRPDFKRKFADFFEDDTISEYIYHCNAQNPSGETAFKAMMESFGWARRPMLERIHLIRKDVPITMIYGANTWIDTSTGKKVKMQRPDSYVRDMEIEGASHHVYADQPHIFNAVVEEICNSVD
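Assay system: mouse ABHD4 enzyme, wild type / Also added: fluorescent activity-based probe FP-Rh / Doses: single nominal dose of 8.92 µM, 0.89% DMSO final / Timing: 45 min compound pre-incubation plus 60 min probe step, 25 °C / Signal: FP readout, ex 525 nm / em 598 nm / Control set: S159A mutant/DMSO as 100%, compound-well median as 0%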
rCAG binder: binds r(CAG) RNA repeats | AID 651821 | actives 1.3% (n = 370,000) | r(CAG) RNA repeat, TO-PRO-1 dye displacement fluorescence | inhibition, % at 3 µM;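 active = inhibition above the plate cutoff, the mean of all test compounds on that plate plus 3 SD, cut at about 35% in these data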;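 also: 0% = DMSO alone and 100% = 100 µM mitoxantrone as full dye displacement; higher means more dye released from RNA so lower well fluorescence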
DAGLB inh: blocks human DAGLB lipase activity; Q8NCG7; HEK293T DAGLB membrane lysate, EnzChek fluorogenic substrate; inhibition, % at 5.17 µM; actives 0.059% (n = 340,000); AID 504411; in the data active = inhibition above about 34%;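 also: 0% = enzyme with vehicle and 100% = wells lacking enzyme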
LEDGF integ inh: blocks HIV-1 LEDGF/p75-dependent DNA integration. inhibition, % at 3.7 µM. AID 743269. actives 0.64% (n = 370,000). TR-FRET IN-LEDGF/p75 DNA integration, Eu/Cy5;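 active = inhibition above the screen-wide mean plus 3 SD, cut at about 13% in these data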;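 also: signal is the Cy5 over europium emission ratio at 671 and 618 nm; 0% = plate median of compound wells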
PRMT1 inh: PRMT1 (human) inhibition, primary screen | Q99873 | recombinant PRMT1, activity-based probe fluorescence polarization | inhibition, % at 2.79 µM | actives 1.3% (n = 370,000);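 active = inhibition above about 21% made by adding two undisclosed values, limit read from the data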
The depositor's hits bear a star.

Results for COc1ccc(CCNC(=O)COC(=O)CSc2ccc(C(N)=O)cc2[N+](=O)[O-])cc1OC ?
HTRA1 inhibitor: -3.2; ABHD4 inh: 8.8; rCAG binder: 8.5; DAGLB inh: 0.5; LEDGF integ inh: 2.2; PRMT1 inh: 22.3*

How did O=C(Nc1cccc(C(F)(F)F)c1)c1ccc2nc(-c3ccco3)c(-c3ccco3)nc2c1 do in these assays?
HTRA1 inhibitor: 67.1*; ABHD4 inh: 8.6; rCAG binder: 15.1; DAGLB inh: 29.7; LEDGF integ inh: -0.8; PRMT1 inh: 3.1

Results for O=[N+]([O-])c1ccccc1-c1ccc(CN2CCN(c3ccccc3)CC2)o1 ?
HTRA1 inhibitor: 9.8; ABHD4 inh: -1.8; rCAG binder: -4.3; DAGLB inh: -12.6; LEDGF integ inh: 4.1; PRMT1 inh: 23.2*

What do the screens show for `CCN(CC)c1ccc(NC2CC(=O)N(CCc3ccc(OC)cc3)C2=O)cc1` (stereo unspecified)?
HTRA1 inhibitor: 53.7*; ABHD4 inh: 28.7; rCAG binder: 20.0; DAGLB inh: 10.9; LEDGF integ inh: 1.6; PRMT1 inh: 2.5

How did O=C1c2cccc3c([N+](=O)[O-])ccc(c23)C(=O)N1Cc1cccnc1 do in these assays?
HTRA1 inhibitor: 5.1; ABHD4 inh: 4.5; rCAG binder: -18.6; DAGLB inh: -4.1; LEDGF integ inh: -0.9; PRMT1 inh: 21.3*

What do the screens show for `Cc1ccc(S(=O)(=O)NNC(=O)c2cc3cc4ccccc4nc3s2)cc1`?
HTRA1 inhibitor: -13.4; ABHD4 inh: -9.6; rCAG binder: 35.7*; DAGLB inh: 4.6; LEDGF integ inh: 0.5; PRMT1 inh: 2.4

What do the screens show for `COc1ccc(N2CCN(C(=O)c3ccccc3NS(=O)(=O)c3ccccc3)CC2)cc1`?
HTRA1 inhibitor: -4.2; ABHD4 inh: 6.0; rCAG binder: 13.4; DAGLB inh: -0.8; LEDGF integ inh: 3.3; PRMT1 inh: 0.6

What do the screens show for `NS(=O)(=O)c1ccc(NC(=S)NC2CCCCCC2)cc1`?
HTRA1 inhibitor: -0.8; ABHD4 inh: -5.2; rCAG binder: 7.3; DAGLB inh: -0.8; LEDGF integ inh: 6.4; PRMT1 inh: 24.5*

Results for O=C(/C=C/c1cccc(Cl)c1)c1ccc([N+](=O)[O-])o1 ?
HTRA1 inhibitor: 42.9*; ABHD4 inh: 8.0; rCAG binder: 13.5; DAGLB inh: 5.9; LEDGF integ inh: 2.4; PRMT1 inh: 17.1

What do the screens show for `N#Cc1cnc(SCC(=O)Nc2ccccc2C(F)(F)F)nc1N`?
HTRA1 inhibitor: -11.2; ABHD4 inh: -20.3; rCAG binder: -0.1; DAGLB inh: -2.9; LEDGF integ inh: -0.9; PRMT1 inh: -4.0

Results for CSc1ccccc1OCc1cc(C(=O)N(C)C2CCCc3ccccc32)no1 (stereo unspecified) ?
HTRA1 inhibitor: -27.3; ABHD4 inh: -8.7; rCAG binder: -1.5; DAGLB inh: -6.4; LEDGF integ inh: -2.1; PRMT1 inh: 2.8

What do the screens show for `Cc1cccc(OCC(=O)Nc2ccc(N3CCN(C(=O)c4ccccc4)CC3)cc2)c1C`?
HTRA1 inhibitor: -3.1; ABHD4 inh: 0.9; rCAG binder: 0.5; DAGLB inh: -3.5; LEDGF integ inh: -0.9; PRMT1 inh: -5.5

Results for O=C(CNCc1ccccc1)Nc1ccc(Oc2ccccc2)cc1 ?
ABHD4 inh: -6.7; rCAG binder: -8.8; LEDGF integ inh: 0.8; PRMT1 inh: 1.1

How did CSc1nc2c(C)c(C)c(C)c(C)c2[nH]1 do in these assays?
HTRA1 inhibitor: 5.3; ABHD4 inh: 2.5; rCAG binder: 2.2; DAGLB inh: -1.6; LEDGF integ inh: 1.6; PRMT1 inh: -2.8

How did CCOc1cc(CNc2ccc(S(N)(=O)=O)cc2)cc(Cl)c1OC do in these assays?
HTRA1 inhibitor: 4.6; ABHD4 inh: -1.7; rCAG binder: 2.4; DAGLB inh: -1.0; LEDGF integ inh: 2.7; PRMT1 inh: -1.4

What do the screens show for `Cc1ccc(-c2nc3ccccc3nc2NN)cc1`?
HTRA1 inhibitor: -11.6; ABHD4 inh: 3.5; rCAG binder: 1.1; DAGLB inh: -11.5; LEDGF integ inh: -6.3; PRMT1 inh: 22.4*

How did CC(=O)Oc1cc2cccc(OC(C)=O)c(=O)c2c(OC(C)=O)c1OC(C)=O do in these assays?
HTRA1 inhibitor: 69.8*; DAGLB inh: 1.2

What do the screens show for `CCCCOc1ccccc1NC(=O)C=C(C)C`?
HTRA1 inhibitor: -2.2; ABHD4 inh: -8.5; rCAG binder: -1.1; DAGLB inh: -3.7; LEDGF integ inh: 3.2; PRMT1 inh: -4.4

Source: PubChem
